Measured values from ChEMBL document CHEMBL1139056, “3D-QSAR design of novel antiepileptic sulfamides” (2007).
Active and inactive are the calls of the source. No cut-off for these calls is given here.

Tests used:
[1] = system: Mus musculus; experiment: Anticonvulsant activity in ip dosed Albino mouse by MES test; format: functional
Summary of the method: (§1)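 Albino mice of matched age and weight, 12-h light/dark cycle, free food and water. Compound given ip in 30% PEG 400 and 10% water, 0.01 ml/g body weight. MES test by NIH antiepileptic drug development program standard procedures. ED50 from groups of six mice at several doses at time of peak effect; Litchfield–Wilcoxon with 95% confidence intervals.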

[2] = system: Mus musculus; experiment: Anticonvulsant activity in ip dosed Albino mouse by PIC test; format: functional, organism-based
Summary of the method: (§2)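 Mice of matched age and weight, 12-h light/dark cycle, food and water ad libitum. Dosing ip in 30% PEG 400 and 10% water at 0.01 ml/g body weight. PIC and PTZ seizure tests run by NIH antiepileptic drug development program standard procedures.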

[3] = system: Mus musculus; experiment: Anticonvulsant activity in ip dosed Albino mouse by PTZ test; format: functional, organism-based; summary of the method: as §2
[4] = system: Mus musculus; experiment: Anticonvulsant activity in ip dosed Albino mouse assessed as time of peak effect by MES test; format: functional; summary of the method: as §1

O=S(=O)(N1CCOCC1)N1CCOCC1
Activity [1]: inactive | Activity [2]: inactive | Activity [3]: inactive

O=S(=O)(NC1CC1)NC1CC1
Activity [1]: inactive | Activity [2]: inactive | Activity [3]: inactive

O=S(=O)(NCc1ccccc1)NCc1ccccc1 [BENZYL(BENZYLSULFAMOYL)AMINE]
ED50 [1]: 238 µmol/kg | Activity [2]: inactive | Activity [3]: inactive | Activity [4]: 2 h

O=S(=O)(NC1CCCCC1)NC1CCCCC1
ED50 [1]: 151 µmol/kg | Activity [3]: inactive | Activity [4]: 0.5 h

CCCCNS(=O)(=O)NCCCC [BUTYL(BUTYLSULFAMOYL)AMINE]
ED50 [1]: 295 µmol/kg | Activity [2]: inactive | Activity [3]: inactive | Activity [4]: 2 h
